Here are results for 4 compounds from publication PMC7269016 (The Journal of investigative dermatology, 2018).

“Also recorded” adds a separate entry of the source. Bounds are passed on as bounds.

Experiment [1] concerns Hut78 cells. In kind it is cell-based, human. The conditions noted are these: for reduction of Hut78 cell viability (in words): Figure 5a.
Experiment [2] concerns the target T1, p38γ (Homo sapiens, UniProt P53778).
T1 sequence (P53778 1-367): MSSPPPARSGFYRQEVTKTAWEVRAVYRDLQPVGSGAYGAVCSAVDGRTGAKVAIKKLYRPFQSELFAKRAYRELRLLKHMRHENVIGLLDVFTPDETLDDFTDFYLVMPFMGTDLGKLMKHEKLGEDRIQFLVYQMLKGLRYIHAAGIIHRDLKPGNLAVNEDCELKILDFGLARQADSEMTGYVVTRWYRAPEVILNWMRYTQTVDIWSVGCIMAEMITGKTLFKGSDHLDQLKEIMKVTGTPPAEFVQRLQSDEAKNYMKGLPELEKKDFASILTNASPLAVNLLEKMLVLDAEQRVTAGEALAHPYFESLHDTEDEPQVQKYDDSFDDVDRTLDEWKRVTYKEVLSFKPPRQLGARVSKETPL
Description: ADP-Glo in vitro kinase assay. In kind it is biochemical. As to conditions: for inhibition of p38γ kinase activity (in words): cell-free ADP-Glo, 1 μmol/L and 10 μmol/L, Figure 5c. (In general: In ADP-Glo the light output rises with the ADP produced.)

Experiment [3] concerns CTCL cells. Description: Cell killing of CTCL cells. In kind it is cell-based. The conditions noted are these: Homo sapiens, read-out: IC50 for cell killing on the CTCL cells. The gist of the method:
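Hut78, HH and H9 CTCL cell lines were exposed to varying concentrations of test compound for 72 hours. Viability was read by CellTiterGlo and normalized to DMSO control. IC50 was derived from dose-response data. There were three independent experiments, each averaged from triplicates.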

In the case of `Cc1nc(NC(=O)N2CCC[C@H]2C(N)=O)sc1-c1csc(C(C)(C)C)n1` [A66], in experiment [1] (up to approximately 10 μmol/L, 72 hours), the “influence on viability of Hut78 cells (in words)” value is recorded as “no influence on the viability of Hut78 cells; also recorded: does not affect cell viability”. In addition, the “inhibition of p38γ kinase activity (in words)” value (“inhibition” below) in experiment [2] is listed as “no inhibitory kinase activities against p38γ; also recorded: does not inhibit in vitro activity of p38γ”.

With `Cn1c(=O)n(-c2ccc(C(C)(C)C#N)cc2)c2c3cc(-c4cnc5ccccc5c4)ccc3ncc21` [BEZ235], the “reduction of Hut78 cell viability (in words)” value in experiment [1] was “only modest reduction of cell viability”. In addition, the “inhibition” value in experiment [2] is recorded as “no inhibitory kinase activities against p38γ”.

As to `CS(=O)(=O)N1CCN(Cc2cc3nc(-c4cccc5[nH]ncc45)nc(N4CCOCC4)c3s2)CC1` [GDC0941], the “reduction of Hut78 cell viability (in words)” value in experiment [1] is listed as “only modest reduction of cell viability”. The “inhibition” value in experiment [2] was “no inhibitory kinase activities against p38γ”.

What is called IC50 is the midpoint of a concentration-inhibition curve. Consider `Cc1ccc(=O)n(-c2ccccc2)c1` [pirfenidone], for which the IC50 in experiment [3] and in experiment [2] was greater than 125 µM in each case.
